Results taken from ChEMBL document CHEMBL1154356, “1-Peptidyl-2-arachidonoyl-3-stearoyl-sn-glyceride: an immunologically active lipopeptide from goat serum (Capra hircus) is an endogenous damage-associated molecular pattern” (J Nat Prod, 2009).
Activity calls are given as the source filed them. The rule behind the calls is not given here. Where a SMILES comes first, the peptide text is derived from it. The star is where a group is joined. X1 = CCCCC/C=C\C/C=C\C/C=C\C/C=C\CCCC(=O)O[C@@H](COC(=O)CCCCCCCCCCCCCCCCC)CO*

Tests used:
Fibroblast [1] = assay: Immunomodulatory effect in human fibroblasts assessed as induction of MCP1 mRNA expression at 3 ng/ml after 24 hrs by SYBR Green PCR relative to beta-actin control; assay type: functional
How it was run: (§1)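 Normal primary human fibroblasts were grown in DMEM with 10% FBS and 1× penicillin/streptomycin at 37 °C and 5% CO2. Cells were treated for 24 h with synthetic compound or with purified natural material diluted 1:100. Total RNA was extracted, and 2.0 µg was reverse-transcribed for transcript quantitation. Expression was normalised to β-actin.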

Fibroblast [2] = assay: Immunomodulatory effect in human fibroblasts assessed as induction of IL6 mRNA expression at 5 ng/ml after 24 hrs by SYBR Green PCR relative to beta-actin control; assay type: functional; how it was run: as §1
Fibroblast [3] = assay: Immunomodulatory effect in human fibroblasts assessed as induction of IL6 mRNA expression at 1:100 dilution after 24 hrs by SYBR Green PCR relative to beta-actin control; assay type: functional; how it was run: as §1
Fibroblast [4] = assay: Immunomodulatory effect in human fibroblasts assessed as induction of IL8 mRNA expression at 3 ng/ml after 24 hrs by SYBR Green PCR relative to untreated control; assay type: functional; how it was run: as §1
[5] = Toxicity in human fibroblasts assessed as decrease in IL8 mRNA expression after 24 hrs by SYBR Green PCR relative to untreated control; assay type: cell-based; details: fibroblast; how it was run: as §1
Fibroblast [6] = assay: Induction of IL8 secretion in human fibroblasts after 24 hrs by ELISA relative to untreated control; assay type: functional
How it was run: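 Primary human fibroblasts were cultured in complete DMEM with synthetic compound across a dose range that included 0.3–3 ng/mL, for 24 h. Supernatants were stored at -80 °C. IL-8 was measured by sandwich ELISA: plates coated with anti-human IL-8 overnight at 4 °C, blocked 60 min at room temperature, sample 2 h, detection antibody 30 min, avidin-HRP 30 min, then TMB substrate.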

Fibroblast [7] = assay: Immunomodulatory effect in human fibroblasts assessed as induction of MCP1 mRNA expression at 1:100 dilution after 24 hrs by SYBR Green PCR relative to beta-actin control; assay type: functional; how it was run: as §1
Fibroblast [8] = assay: Immunomodulatory effect in human fibroblasts assessed as induction of MIP-1alpha mRNA expression at 3 ng/ml after 24 hrs by SYBR Green PCR relative to beta-actin control; assay type: functional; how it was run: as §1
Fibroblast [9] = assay: Immunomodulatory effect in human fibroblasts assessed as induction of MIP-1alpha mRNA expression at 1:100 dilution after 24 hrs by SYBR Green PCR relative to beta-actin control; assay type: functional; how it was run: as §1
Fibroblast [10] = assay: Induction of IL33 expression in human fibroblasts at 12.5 ng/ml after 24 hrs by SYBR Green PCR relative to untreated control; assay type: functional, cell-based
Fibroblast [11] = assay: Induction of IL18 expression in human fibroblasts at 12.5 ng/ml after 24 hrs by SYBR Green PCR relative to untreated control; assay type: functional
Fibroblast [12] = assay: Induction of IL1-beta expression in human fibroblasts at 12.5 ng/ml after 24 hrs by SYBR Green PCR relative to untreated control; assay type: functional, cell-based
Fibroblast [13] = assay: Induction of IL6 expression in human fibroblasts at 12.5 ng/ml after 24 hrs by SYBR Green PCR relative to untreated control; assay type: functional, cell-based
Fibroblast [14] = assay: Induction of IL8 expression in human fibroblasts at 12.5 ng/ml after 24 hrs by SYBR Green PCR relative to untreated control; assay type: functional, cell-based

With `CCCCC/C=C\C/C=C\C/C=C\C/C=C\CCCC(=O)O[C@@H](COC(=O)CCCCCCCCCCCCCCCCC)COC(=O)[C@@H](NC(=O)CNC(=O)[C@@H](NC(=O)[C@H](CS)NC(=O)[C@H](CC(=O)O)NC(=O)[C@H](CCCCN)NC(=O)[C@H](CCC(N)=O)NC(=O)[C@H](CCC(=O)O)NC(=O)[C@H](CCCCN)NC(=O)[C@H](CO)NC(=O)[C@@H](NC(=O)[C@H](Cc1ccc(O)cc1)NC(=O)CNC(=O)[C@H](CCCCN)NC(=O)[C@H](CC(=O)O)NC(=O)[C@H](Cc1ccc(O)cc1)NC(=O)[C@H](CC(C)C)NC(=O)[C@H](C)NC(C)=O)[C@@H](C)O)C(C)C)[C@@H](C)CC` (Ac-ALYDKGYTSKEQKDCVGI-X1) the “fold change (FC)” value (Fibroblast [1]) was 3, the Activity (Fibroblast [2]) was 20% and the Activity (Fibroblast [3]) was 40%. The “fold change (FC)” value (Fibroblast [4]) was 5, the Activity [5] was “Dose-dependent effect” and the Activity (Fibroblast [6]) was “Dose-dependent effect”. For the same molecule, the EC99 (Fibroblast [6]) was 0.003 µg/mL, the “fold change (FC)” value (Fibroblast [7]) was 3 and the Activity (Fibroblast [8]) was 15%. The Activity (Fibroblast [9]) was 15%, the Activity (Fibroblast [10]) was “Active” and the Activity (Fibroblast [11]) was 20%. For the same molecule, the Activity (Fibroblast [12]) was “inactive”, the Activity (Fibroblast [13]) was “inactive” and the Activity (Fibroblast [14]) was “inactive”.
